From ChEMBL document CHEMBL1157857, “Synthesis and antimicrobial of new anthraquinone derivatives incorporating pyrazole moiety” (2010)

Tests used:
Type in all cases: functional
[1] = system: Staphylococcus epidermidis; assay: Antibacterial activity against Staphylococcus epidermidis at 2 mg/ml after 24 hrs by agar diffusion method; details: read-out: DIZ
Procedure, shortened: (§1)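 Bacteria grown on nutrient agar, incubated 24 h; inhibition zone diameter measured as activity read-out. Three replicate plates per compound. DMSO-only control included for each organism. Ampicillin, chloramphenicol and cloxacillin used at 2 mg/mL as reference drugs.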

Pseudomonas aeruginosa = assay: Antibacterial activity against Pseudomonas aeruginosa at 2 mg/ml after 24 hrs by agar diffusion method; details: read-out: DIZ; procedure, shortened: as §1
Alternaria solani = assay: Antifungal activity against Alternaria solani at 2 mg/ml after 7 days by agar diffusion method; details: 168 h, read-out: DIZ
Procedure, shortened: (§2)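 Fungi tested on potato dextrose agar, incubated seven days; diameter of inhibition zone recorded as activity measure. Three plates per compound as replicates. DMSO without test compound served as control for each organism. Reference drugs (ampicillin, chloramphenicol, cloxacillin) used at 2 mg/mL.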

Fusarium solani = assay: Antifungal activity against Fusarium solani at 2 mg/ml after 7 days by agar diffusion method; details: 168 h, read-out: DIZ; procedure, shortened: as §2

SMILES	zone of inhibition at 2000 µg/mL [1] [mm]	zone of inhibition at 2000 µg/mL (Pseudomonas aeruginosa) [mm]	zone of inhibition at 2000 µg/mL (Alternaria solani) [mm]	zone of inhibition at 2000 µg/mL (Fusarium solani) [mm]
O=C1c2ccccc2C(=O)c2cc(-n3cnc4n[nH]c(Nc5ccccc5)c4c3=O)ccc21	15	20	11	
Cc1cc(C)n2nc(Nc3ccccc3)c(C(=O)Nc3ccc4c(c3)C(=O)c3ccccc3C4=O)c2n1	20	17	14	13
Cc1ccc(C)n1-c1n[nH]c(Nc2ccccc2)c1C(=O)Nc1ccc2c(c1)C(=O)c1ccccc1C2=O	19	16		
Nc1n[nH]c(Nc2ccccc2)c1C(=O)Nc1ccc2c(c1)C(=O)c1ccccc1C2=O	11	14	14	16
CN(C)/C=C(\C#N)C(=O)Nc1ccc2c(c1)C(=O)c1ccccc1C2=O		14		12
Nc1n[nH]cc1C(=O)Nc1ccc2c(c1)C(=O)c1ccccc1C2=O	22	16	17	16
Cc1cc(C)c2c(N/N=C(/C#N)C(=O)Nc3ccc4c(c3)C(=O)c3ccccc3C4=O)n[nH]c2n1	19	27	18	13
Cc1cc(C)c2c(n1)nn1c(N)c(C(=O)Nc3ccc4c(c3)C(=O)c3ccccc3C4=O)nnc21	14	21	19	17
Cc1c(N/C(Nc2ccccc2)=C(\C#N)C(=O)Nc2ccc3c(c2)C(=O)c2ccccc2C3=O)c(=O)n(-c2ccccc2)n1C	24	22	21	16
Cc1nn(-c2ccccc2)c2c1cnc1c(C(=O)Nc3ccc4c(c3)C(=O)c3ccccc3C4=O)c(Nc3ccccc3)nn12	17	19		14
O=C1c2ccccc2C(=O)c2cc(NC(=O)c3c(Nc4ccccc4)nn4c5c(cnc34)CCc3ccccc3-5)ccc21	25	20	22	14
COc1ccc(-c2ccnc3c(C(=O)Nc4ccc5c(c4)C(=O)c4ccccc4C5=O)c(Nc4ccccc4)nn23)cc1	21	20	17	15
CS/C(Nc1ccccc1)=C(\C#N)C(=O)Nc1ccc2c(c1)C(=O)c1ccccc1C2=O	12	13	12	
CC1(C)S[C@@H]2[C@H](NC(=O)[C@H](N)c3ccccc3)C(=O)N2[C@H]1C(=O)O [AMPICILLIN]	19	21	19	17
O=C(N[C@H](CO)[C@H](O)c1ccc([N+](=O)[O-])cc1)C(Cl)Cl [CHLORAMPHENICOL]	27	24	18	17
Cc1onc(-c2ccccc2Cl)c1C(=O)N[C@@H]1C(=O)N2[C@@H]1SC(C)(C)[C@@H]2C(=O)O [CLOXACILLIN]	22	30	20	22
